Six compounds from ChEMBL document CHEMBL1828627, “High-throughput-screening-based identification and structure-activity relationship characterization defined (S)-2-(1-aminoisobutyl)-1-(3-chlorobenzyl)benzimidazole as a highly antimycotic agent nontoxic to cell lines” (J Med Chem, 2011) can be followed below.

In series [1] the test system is Candida albicans. Briefly: Antifungal activity against Candida albicans SC5314 infected in HeLa cells after 5 days by fluorescein diacetate assay. It is filed as functional, organism-based. Put shortly: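 HeLa cells co-incubated with C. albicans and compound for 5 days. Dose–response from resynthesized compounds. Host-cell viability checked microscopically at 18 h, then quantified at day 5 by fluorescein diacetate conversion to a fluorophore by live cells. Wells also inspected visually for yeast growth. Controls: untreated uninfected HeLa (~100%) and untreated infected HeLa (~0%). IC50 derived from infected cells; CC50 as half-maximal cytotoxic concentration.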

The nature of series [2]: Selectivity index of CC50 for human HeLa cells to IC50 for Candida albicans SC5314 infected in HeLa cells. In a few lines: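 Selectivity index calculated as CC50/IC50. CC50 is the half-maximal cytotoxic concentration in HeLa cells; IC50 is the half-maximal antimycotic concentration in the C. albicans–infected HeLa assay. Both come from 5-day fluorescein diacetate viability readouts.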

Series [3] can be described thus: Cytotoxicity against human HeLa cells assessed as cell viability after 5 days by fluorescein diacetate assay. Format: cell-based.
Series [4] concerns Candida albicans. Briefly: Antifungal activity against Candida albicans SC5314 infected in HeLa cells at 20 uM after 5 days by fluorescein diacetate assay. Format: functional, organism-based. Put shortly:
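Primary HTS: HeLa cells co-incubated with C. albicans plus a single compound at ~20 μM for 5 days. Viability checked microscopically at 18 h and quantified at day 5 by fluorescein diacetate fluorescence. Wells also scanned visually for yeast growth. Hit criterion: >40% signal relative to the uninfected untreated HeLa (~100%) and infected untreated HeLa (~0%) controls.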

The subject of series [5] is Candida albicans. The series can be described thus: Antifungal activity against Candida albicans DSMZ 11949 by broth dilution method. It is filed as functional. In a few lines:
(§1)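 MICs by broth microdilution following CLSI M27-A3 for yeasts, with fluconazole as the reference antifungal. Panel covered type strains and clinical isolates of Candida spp. (21 strains). Reference control strains: C. albicans DSMZ 11949, C. glabrata ATCC 90030, C. parapsilosis 22019 and 90018, Issatchenkia orientalis ATCC 6258. MIC in μg/mL; averages given as geometric means.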
On the technique in general: In broth dilution the organism is exposed to a series of concentrations in liquid medium.

Series [6] has as its system Nakaseomyces glabratus. Briefly: Antifungal activity against Candida glabrata ATCC 90030 by broth dilution method. Format: functional. Put shortly: as §1
For series [7], the system named is Candida parapsilosis. Briefly: Antifungal activity against Candida parapsilosis 22019 by broth dilution method. Format: functional. The conditions noted are these: Lodderomyces parapsilosis. Put shortly:
as §1

Series [8] has as its system Candida parapsilosis. Briefly: Antifungal activity against Candida parapsilosis 90018 by broth dilution method. Format: functional. The conditions noted are these: Lodderomyces parapsilosis. Put shortly: as §1
The subject of the next series is Pichia kudriavzevii. The series can be described thus: Antifungal activity against Issatchenkia orientalis ATCC 6258 by broth dilution method. Format: functional. In a few lines: as §1
Series [9] concerns Nakaseomyces glabratus. The series can be described thus: Antifungal activity against Candida glabrata AN 8626 by broth dilution method. Format: functional. Put shortly:
as §1

For series [10], the system named is Nakaseomyces glabratus. The series can be described thus: Antifungal activity against Candida glabrata CG 7 by broth dilution method. Format: functional. In a few lines: as §1
Series [11] relates to Candida albicans. The series can be described thus: Antifungal activity against Candida albicans CA20 by broth dilution method. It is filed as functional. In a few lines:
as §1

Series [12] concerns Candida albicans. The series can be described thus: Antifungal activity against Candida albicans CA21 by broth dilution method. Format: functional. Put shortly: as §1
Series [13] concerns Candida albicans. The series can be described thus: Antifungal activity against Candida albicans MY 2902/2008 by broth dilution method. Format: functional. In a few lines:
as §1

Series [14] has as its system Candida albicans. Briefly: Antifungal activity against Candida albicans SCS 71865 L by broth dilution method. Format: functional. In a few lines:
as §1

For series [15], the system named is Candida albicans. Briefly: Antifungal activity against Candida albicans Jg 32570 by broth dilution method. It is filed as functional. In a few lines: as §1
For series [16], the system named is Candida albicans. The series can be described thus: Antifungal activity against Candida albicans AM2001/2007 by broth dilution method. It is filed as functional. Put shortly:
as §1

Series [17] deals with Candida albicans. Briefly: Antifungal activity against Candida albicans AN 1699 by broth dilution method. It is filed as functional. Put shortly: as §1
The test system of series [18] is Candida albicans. Briefly: Antifungal activity against Candida albicans AN 1994 by broth dilution method. Format: functional. Put shortly: as §1
In another series the test system is Candida tropicalis. Briefly: Antifungal activity against Candida tropicalis AN 1946 by broth dilution method. Format: functional. Put shortly:
as §1

Series [19] concerns Candida albicans. The series can be described thus: Antifungal activity against Candida albicans AN 562 by broth dilution method. It is filed as functional. In a few lines:
as §1

Series [20] concerns Candida albicans. Briefly: Antifungal activity against Candida albicans VB 1723 by broth dilution method. Format: functional. In a few lines:
as §1

Series [21] has as its system Candida albicans. The series can be described thus: Antifungal activity against Candida albicans AN 3156 by broth dilution method. It is filed as functional. Put shortly:
as §1

Series [22] has as its system Candida parapsilosis. The series can be described thus: Antifungal activity against Candida parapsilosis AN 5485 by broth dilution method. Format: functional. The note with it: Lodderomyces parapsilosis. Put shortly:
as §1

The test system of series [23] is Candida parapsilosis. The series can be described thus: Antifungal activity against Candida parapsilosis AV 7675 by broth dilution method. The note with it: Lodderomyces parapsilosis. Format: functional. In a few lines:
as §1

The mark [24] stands for this setting: Candida albicans, SC5314, HeLa, 120 h, read-out: IC50.

≈ marks a conversion by molar mass, not a printed value. Calls of active or inactive are those of the source.

One may read the IC50 as the concentration needed to halve the response being measured. With `CC(=O)N[C@H](c1nc2ccccc2n1Cc1cccc(Cl)c1)C(C)C`, in the series on Candida albicans [1] (hela), the IC50 entry is “Not Active”.

What is called CC50 is the concentration that lowers cell viability or growth by half. Consider `CCC[C@H](N)c1nc2ccccc2n1Cc1cccc(C)c1`, for which, in series [2], the “Ratio CC50/IC50” value amounted to 15. For the same compound, the CC50 at 120 h in series [3] was 30 µM. Further, the IC50 in the series with Candida albicans [1] (setting [24]) worked out at 2 µM. The inhibition entry with Candida albicans [4] was “inactive”.

What is called MIC is the smallest concentration in the dilution series that meets the test's criterion for growth inhibition. In the case of `Cc1cccc(Cn2c([C@H](C)N)nc3ccccc32)c1`, the MIC stood at 8 µg/mL (≈ 30.1 µM) against Candida albicans [5]; 64 µg/mL (≈ 241 µM) against Nakaseomyces glabratus [6]; 128 µg/mL (≈ 482 µM) in the series with Candida parapsilosis [7]; 128 µg/mL (≈ 482 µM) against Candida parapsilosis [8]; 128 µg/mL (≈ 482 µM) against Pichia kudriavzevii; 64 µg/mL (≈ 241 µM) in the series on Nakaseomyces glabratus [9]. Further, the MIC against Nakaseomyces glabratus [10] came to 64 µg/mL (≈ 241 µM); in the series with Candida albicans [11], 1 µg/mL (≈ 3.77 µM); in the series with Candida albicans [12] it was 64 µg/mL (≈ 241 µM); against Candida albicans [13] it was 32 µg/mL (≈ 121 µM); in the series with Candida albicans [14] it was 128 µg/mL (≈ 482 µM); in the series with Candida albicans [15] it was 128 µg/mL (≈ 482 µM). For the same compound, the MIC against Candida albicans [16] was found to be 64 µg/mL (≈ 241 µM); against Candida albicans [17], 128 µg/mL (≈ 482 µM); in the series on Candida albicans [18] it was 128 µg/mL (≈ 482 µM); with Candida tropicalis, 128 µg/mL (≈ 482 µM); in the series on Candida albicans [19], 128 µg/mL (≈ 482 µM); against Candida albicans [20], 128 µg/mL (≈ 482 µM). In addition, the minimum inhibitory concentration (MIC) with Candida albicans [21], with Candida parapsilosis [22] and in the series on Candida parapsilosis [23] was 128 µg/mL (≈ 482 µM) each time. Besides, the inhibition result in the series with Candida albicans [4] is “inactive”.

With `C[C@H](N)c1nc2ccccc2n1Cc1cccc(Cl)c1`, the “Ratio CC50/IC50” value in series [2] is listed as 2.5. Further, the MIC is 4 µg/mL (≈ 14 µM) against Candida albicans [5]; 8 µg/mL (≈ 28 µM) in the series with Nakaseomyces glabratus [6]; 4 µg/mL (≈ 14 µM) in the series with Candida parapsilosis [7]; 4 µg/mL (≈ 14 µM) against Candida parapsilosis [8]; 4 µg/mL (≈ 14 µM) in the series on Pichia kudriavzevii; 4 µg/mL (≈ 14 µM) in the series on Nakaseomyces glabratus [9]. Besides, the MIC in the series on Nakaseomyces glabratus [10] was determined as 8 µg/mL (≈ 28 µM); with Candida albicans [11] it was 0.125 µg/mL (≈ 0.437 µM); with Candida albicans [12] it was 0.125 µg/mL (≈ 0.437 µM); against Candida albicans [13], 0.5 µg/mL (≈ 1.75 µM); against Candida albicans [14], 8 µg/mL (≈ 28 µM); in the series with Candida albicans [15] it was 128 µg/mL (≈ 448 µM). Further, the minimal inhibitory concentration (MIC) against Candida albicans [16] came to 8 µg/mL (≈ 28 µM); against Candida albicans [17], 16 µg/mL (≈ 56 µM); against Candida albicans [18] it was 16 µg/mL (≈ 56 µM); in the series on Candida tropicalis, 8 µg/mL (≈ 28 µM); against Candida albicans [19], 16 µg/mL (≈ 56 µM); against Candida albicans [20], 1 µg/mL (≈ 3.5 µM). The values for the MIC in the series on Candida albicans [21], against Candida parapsilosis [22] and in the series on Candida parapsilosis [23] were 16 µg/mL (≈ 56 µM), 8 µg/mL (≈ 28 µM) and 128 µg/mL (≈ 448 µM), respectively. Besides, the half-maximal cytotoxic concentration (CC50) at 120 h in [3] worked out at 19.3 µM. In the series on Candida albicans [1] (setting [24]), the half-inhibitory concentration (IC50) was 7.8 µM. Also, the inhibition result in the series with Candida albicans [4] is “inactive”.

Turning to `CC(C)[C@H](N)c1nc2ccccc2n1Cc1cccc(Cl)c1`, the “Ratio CC50/IC50” value in [2] came out at 130. Also, the MIC in the series with Candida albicans [5] came to 2 µg/mL (≈ 6.37 µM); with Nakaseomyces glabratus [6], 0.125 µg/mL (≈ 0.398 µM); with Candida parapsilosis [7], 2 µg/mL (≈ 6.37 µM); in the series on Candida parapsilosis [8], 0.5 µg/mL (≈ 1.59 µM); against Pichia kudriavzevii it was 0.5 µg/mL (≈ 1.59 µM); with Nakaseomyces glabratus [9], 0.125 µg/mL (≈ 0.398 µM). In addition, the minimum inhibitory concentration (MIC) stood at 2 µg/mL (≈ 6.37 µM) with Nakaseomyces glabratus [10]; 0.125 µg/mL (≈ 0.398 µM) with Candida albicans [11]; 0.125 µg/mL (≈ 0.398 µM) against Candida albicans [12]; 16 µg/mL (≈ 51 µM) against Candida albicans [13]; 64 µg/mL (≈ 204 µM) in the series on Candida albicans [14]; 16 µg/mL (≈ 51 µM) against Candida albicans [15]. The MIC came to 0.25 µg/mL (≈ 0.797 µM) in the series on Candida albicans [16]; 32 µg/mL (≈ 102 µM) against Candida albicans [17]; 16 µg/mL (≈ 51 µM) in the series with Candida albicans [18]; 4 µg/mL (≈ 12.7 µM) with Candida tropicalis; 16 µg/mL (≈ 51 µM) in the series on Candida albicans [19]; 0.25 µg/mL (≈ 0.797 µM) against Candida albicans [20]. The minimal inhibitory concentration (MIC) came to 16 µg/mL (≈ 51 µM) in the series with Candida albicans [21], 1 µg/mL (≈ 3.19 µM) in the series on Candida parapsilosis [22] and 8 µg/mL (≈ 25.5 µM) in the series with Candida parapsilosis [23]. In [3], the CC50 at 120 h was determined as 97.5 µM. Further, the IC50 in the series with Candida albicans [1] (setting [24]) is 0.75 µM.

Regarding `CC(C)(N)c1nc2ccccc2n1Cc1ccc(Cl)cc1`, the “Ratio CC50/IC50” value in [2] came out at 10. Further, the half-maximal cytotoxic concentration (CC50) at 120 h in series [3] was 50 µM. Besides, the IC50 with Candida albicans [1] (setting [24]) amounted to 5 µM. The inhibition result in the series with Candida albicans [4] is “inactive”.
